{"data": "Results of several laboratories", "organism": "Mycobacterium tuberculosis", "effect on": "microbial growth"}
{"Structure (SMILES)": "COC(=O)c1cc(-c2cccc(NC(=O)Nc3cccc(F)c3)c2)on1", "strain": "ATCC27294 H37RV", "time": "7 days", "MIC": "2 µg/mL"}
{"Structure (SMILES)": "CC1=NN(CNc2ccc(O)cc2)C(=O)C1=NNn1c(-c2ccccc2)nc2ccccc2c1=O", "method": "resazurin", "strain": "H37RV", "MIC": "53.5 µM"}
{"Structure (SMILES)": "NNC(=O)c1ccncc1", "cells": "THP-1", "strain": "H37RV", "MIC": "0.22 µM"}
{"Structure (SMILES)": "CC(C)=CCCC(C)CC1CC(=O)c2ccc(O)cc2O1 (stereo not drawn)", "method": "broth dilution", "strain": "H37RV", "MIC": "100 µg/mL"}
{"Structure (SMILES)": "NNC(=O)c1ccncc1", "strain": "H37RV", "MIC": "0.05 µg/mL"}
{"Structure (SMILES)": "COC(=O)c1cc(-c2cccc(NC(=O)Nc3ccccc3F)c2)on1", "strain": "ATCC27294 H37RV", "time": "7 days", "MIC": "2 µg/mL"}
{"Structure (SMILES)": "[H]/N=C(/N)N[C@H]1[C@H](O)[C@@H](O)[C@H](O[C@@H]2O[C@@H](C)[C@](O)(C=O)[C@H]2O[C@@H]2O[C@@H](CO)[C@H](O)[C@@H](O)[C@@H]2NC)[C@@H](N/C(N)=N\\[H])[C@@H]1O", "strain": "H37RV", "MIC": "1.1 µg/mL"}
{"Structure (SMILES)": "CO[C@H]1/C=C/O[C@@]2(C)Oc3c(C)c(O)c4c(O)c(c(/C=N/N5CCN(C)CC5)c(O)c4c3C2=O)NC(=O)/C(C)=C\\C=C\\[C@H](C)[C@H](O)[C@@H](C)[C@@H](O)[C@@H](C)[C@H](OC(C)=O)[C@@H]1C", "strain": "ATCC27294 H37RV", "MIC": "< 0.1 µg/mL"}
{"Structure (SMILES)": "COC(=O)c1cc(-c2cccc(NC(=O)Nc3ccccc3)c2)on1", "strain": "ATCC27294 H37RV", "time": "7 days", "MIC": "4 µg/mL"}
{"Structure (SMILES)": "Cc1cn2c(C(=O)NCc3ccc(S(F)(F)(F)(F)F)cc3)c(C)nc2s1", "method": "resazurin", "strain": "H37RV", "MIC": "0.078 µM"}
{"Structure (SMILES)": "O=C1C(=NNc2nc(-c3ccccc3)cs2)C(N=Cc2ccccc2Cl)=NN1c1ccccc1", "method": "resazurin", "strain": "H37RV", "MIC": "25 µg/mL"}
{"Structure (SMILES)": "O=C(NC(=O)c1cc2c(F)cc(F)cc2[nH]1)c1cccc(Cl)c1", "method": "resazurin", "strain": "H37RV", "MIC": "> 96 µM"}
{"Structure (SMILES)": "Cc1ccc(C)n1-c1ccc(-c2n[nH]c(=S)[nH]2)cc1", "method": "broth dilution", "strain": "H37RV", "time": "21 days", "MIC": "2 µg/mL"}
{"Structure (SMILES)": "O=[N+]([O-])c1ccc(/C(O)=C/C(=S)S)cc1", "strain": "ATCC27294 H37RV", "time": "8 days", "MIC": "7.8 µg/mL"}
{"Structure (SMILES)": "COC(=O)c1cc(-c2cccc(NC(=S)Nc3ccc([N+](=O)[O-])cc3)c2)on1", "strain": "ATCC27294 H37RV", "time": "7 days", "MIC": "2 µg/mL"}
{"Structure (SMILES)": "[O-][n+]1ccccc1SSc1cccc[n+]1[O-]", "method": "resazurin", "MIC": "0.23 µM"}
{"Structure (SMILES)": "CCc1nc2ccc(Cl)cn2c1C(=O)NCc1ccc(S(F)(F)(F)(F)F)cc1", "strain": "H37RV", "time": "5 days", "MIC": "0.014 µM"}
{"Structure (SMILES)": "NC(=O)c1cnccn1", "method": "resazurin", "strain": "H37RV", "MIC": "3.12 µg/mL"}
{"Structure (SMILES)": "Cc1c(Cc2ccc(Cl)cc2)c(=O)n2c([nH]c3ccccc32)c1C#N", "method": "broth dilution", "strain": "H37RV", "MIC": "1 µg/mL"}
{"Structure (SMILES)": "CC1CC(C)(C)CC2(C1)SC(C)C(=O)N2NC(=O)c1[nH]c2ccc(Cl)cc2c1-c1ccccc1 (stereo not drawn)", "strain": "ATCC27294 H37RV", "MIC": "1000 µM"}
{"Structure (SMILES)": "[H]/N=C(/N)N[C@H]1[C@H](O)[C@@H](O)[C@H](O[C@@H]2O[C@@H](C)[C@](O)(C=O)[C@H]2O[C@@H]2O[C@@H](CO)[C@H](O)[C@@H](O)[C@@H]2NC)[C@@H](N/C(N)=N\\[H])[C@@H]1O", "strain": "ATCC27294 H37RV", "time": "7 days", "MIC": "0.5 µg/mL"}
{"Structure (SMILES)": "O=C(CNS(=O)(=O)c1ccccc1[N+](=O)[O-])N1CCN(C(c2ccc(F)cc2)c2ccc(F)cc2)CC1", "strain": "ATCC27294 H37RV", "MIC": "> 25 µg/mL"}
{"Structure (SMILES)": "COC(=O)c1cc(-c2ccc(OC)c(NC(=O)Nc3ccc(Cl)c(Cl)c3)c2)on1", "strain": "ATCC27294 H37RV", "time": "7 days", "MIC": "8 µg/mL"}
{"Structure (SMILES)": "O=C1C(=NNc2nc(-c3ccccc3)cs2)C(N=Cc2ccc(Cl)cc2)=NN1c1ccccc1", "method": "resazurin", "strain": "H37RV", "MIC": "25 µg/mL"}
{"Structure (SMILES)": "CC1(C)S[C@@H]2[C@H](NC(=O)[C@H](N)c3ccccc3)C(=O)N2[C@H]1C(=O)O", "method": "resazurin", "strain": "H37RA", "time": "14 days", "MIC": "64 µg/mL"}
{"Structure (SMILES)": "O=C(CCNS(=O)(=O)c1ccccc1[N+](=O)[O-])N1CCN(C(c2ccc(F)cc2)c2ccc(F)cc2)CC1", "strain": "ATCC27294 H37RV", "MIC": "> 25 µg/mL"}
{"Structure (SMILES)": "CC(=O)O[C@H]1C[C@@]2(C)[C@@H](C[C@@H](O)[C@H]3[C@@]4(C)CC[C@@H](O)[C@@H](C)[C@@H]4CC[C@@]32C)/C1=C(\\CCC=C(C)C)C(=O)O", "method": "resazurin", "strain": "H37RA", "time": "14 days", "MIC": "4 µg/mL"}
{"Structure (SMILES)": "COC(=O)c1cc(-c2cccc(NC(=O)Nc3ccc(C)cc3)c2)on1", "strain": "ATCC27294 H37RV", "time": "7 days", "MIC": "0.5 µg/mL"}
{"Structure (SMILES)": "CC[C@@H](CO)NCCN[C@@H](CC)CO", "method": "resazurin", "strain": "H37RA", "time": "14 days", "MIC": "1 µg/mL"}
{"Structure (SMILES)": "COC1C(O)C(n2ccc(=O)[nH]c2=O)OC1C(OC1OC(C(=O)NC2CCCCNC2=O)=CC(O)C1O)C(N)=O (stereo not drawn)", "method": "resazurin", "strain": "H37RV", "MIC": "12.5 µg/mL"}
{"Structure (SMILES)": "CO[C@H]1/C=C/O[C@@]2(C)Oc3c(C)c(O)c4c(O)c(c(/C=N/N5CCN(C)CC5)c(O)c4c3C2=O)NC(=O)/C(C)=C\\C=C\\[C@H](C)[C@H](O)[C@@H](C)[C@@H](O)[C@@H](C)[C@H](OC(C)=O)[C@@H]1C", "MIC": "0.02 µg/mL"}
{"Structure (SMILES)": "C[C@@H]1CN(CC2CCCCC2)C[C@H](C)N1c1nc(=O)c2cc(C(F)(F)F)cc(C#N)c2s1", "method": "resazurin", "strain": "H37RV", "MIC": "> 2 µM"}
{"Structure (SMILES)": "CCCCCCC/C=C\\[C@H](O)C#CC#C[C@@H](O)CC", "method": "resazurin", "strain": "ATCC35801 ERDMAN", "time": "7 days", "MIC": "49.5 µg/mL"}
{"Structure (SMILES)": "Cc1cc(=O)[nH]n1C(=O)c1ccc(-n2c(C)ccc2C)cc1", "method": "broth dilution", "strain": "H37RV", "time": "21 days", "MIC": "2 µg/mL"}
{"Structure (SMILES)": "CC1SC2(CCC(c3ccccc3)CC2)N(NC(=O)c2[nH]c3ccc(Cl)cc3c2-c2ccccc2)C1=O (stereo not drawn)", "strain": "ATCC27294 H37RV", "MIC": "7.8 µM"}
{"Structure (SMILES)": "N=C(N)Cc1ccc(NC(=O)c2ccc(C(=O)Nc3ccc(CC(=N)N)cc3)cc2)cc1", "strain": "H37RV", "time": "7 days", "MIC": "1 µg/mL"}
{"Structure (SMILES)": "COC(=O)c1cc(-c2cccc(NC(=O)Nc3cc(OC)ccc3OC)c2)on1", "strain": "ATCC27294 H37RV", "time": "7 days", "MIC": "0.5 µg/mL"}
{"Structure (SMILES)": "[H]/N=C(/N)N[C@H]1[C@H](O)[C@@H](O)[C@H](O[C@@H]2O[C@@H](C)[C@](O)(C=O)[C@H]2O[C@@H]2O[C@@H](CO)[C@H](O)[C@@H](O)[C@@H]2NC)[C@@H](N/C(N)=N\\[H])[C@@H]1O", "strain": "H37RV", "time": "5 days", "MIC": "1.5 µM"}
{"Structure (SMILES)": "O=C1CC[C@@H]2CN(Cc3ccccc3)CC[C@@]23OC[C@H](C2CC2)N13", "strain": "H37RV", "MIC": "37 µM"}
{"Structure (SMILES)": "Cc1ccc(C)n1-c1ccc(-c2nnc(-c3cccc([N+](=O)[O-])c3)[nH]2)cc1", "method": "broth dilution", "strain": "H37RV", "time": "21 days", "MIC": "16 µg/mL"}
{"Structure (SMILES)": "CO[C@H]1/C=C/O[C@@]2(C)Oc3c(C)c(O)c4c(O)c(c(/C=N/N5CCN(C)CC5)c(O)c4c3C2=O)NC(=O)/C(C)=C\\C=C\\[C@H](C)[C@H](O)[C@@H](C)[C@@H](O)[C@@H](C)[C@H](OC(C)=O)[C@@H]1C", "method": "resazurin", "strain": "H37RV", "time": "7 days", "MIC": "0.061 µM"}
{"Structure (SMILES)": "C=C[C@@]1(C)CC[C@@H]2C(C)(C)c3cccc4[nH]c5c(c34)[C@@]2(O)[C@]1(C#N)[C@H]1O[C@H]1C5(C)C", "strain": "H37RV", "MIC": "11.3 µM"}
